Test results published in ChEMBL document CHEMBL5058577, “EUbOPEN Chemogenomics Library 2 (Multiplex)” (2022).

Test system: Fibroblast
Test: Multiplex assay against human fibroblast
Assay type: toxicity, cell-based
How it was run: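 Phenotypes for tubulin, mitochondrial mass and membrane permeability are expressed as per cents of healthy-nucleus cells. Cells were stained live at seeding with Hoechst33342, BioTracker Green Microtubule Cytoskeleton Dye, MitoTracker Red and Annexin V Alexa Fluor 680, then imaged after compound addition on a CQ1 microscope at 37°C and 5% CO2. Machine-learning gating in CellPathfinder separated Hoechst high-intensity objects from normal cells, divided normal cells by nuclear state (healthy, pyknosed, fragmented) and divided pyknosed cells into mitotic or apoptotic.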

[1] = 12 h, 1 µM, compound concentration 1 uM, replicate 1
[2] = 12 h, 1 µM, compound concentration 1 uM, replicate 2
[3] = 12 h, 10 µM, compound concentration 10 uM, replicate 1
[4] = 12 h, 10 µM, compound concentration 10 uM, replicate 2
[5] = 24 h, 1 µM, compound concentration 1 uM, replicate 1
[6] = 24 h, 1 µM, compound concentration 1 uM, replicate 2
[7] = 24 h, 10 µM, compound concentration 10 uM, replicate 1
[8] = 24 h, 10 µM, compound concentration 10 uM, replicate 2
[9] = 48 h, 1 µM, compound concentration 1 uM, replicate 1
[10] = 48 h, 1 µM, compound concentration 1 uM, replicate 2
[11] = 48 h, 10 µM, compound concentration 10 uM, replicate 1
[12] = 48 h, 10 µM, compound concentration 10 uM, replicate 2

Cc1cc(O)c(-c2ccc([C@@H](C)CN(C)C)cc2)c2c1[nH]c(=O)c1sccc12
Population Apoptotic (%) [1]: 59%
Population Fragmented Nuclei (%) [1]: 12%
Population Healthy Nuclei (%) [1]: 67%
Population Hoechst High Intensity Objects (%) [1]: 7%
Population Membrane Permeable-Phenotype (%) [1]: 1%
Population Mitochondria Different-Phenotype (%) [1]: 17%
Population Mitotic Cells (%) [1]: 40%
Population Normal (%) [1]: 92%
Population Pyknosed Nuclei (%) [1]: 20%
Population Tubulin-Different-Phenotype (%) [1]: 44%
Total Cell Count [1]: 145
Population Apoptotic (%) [2]: 50%
Population Fragmented Nuclei (%) [2]: 22%
Population Healthy Nuclei (%) [2]: 56%
Population Hoechst High Intensity Objects (%) [2]: 2%
Population Membrane Permeable-Phenotype (%) [2]: 4%
Population Mitochondria Different-Phenotype (%) [2]: 12%
Population Mitotic Cells (%) [2]: 50%
Population Normal (%) [2]: 97%
Population Pyknosed Nuclei (%) [2]: 21%
Population Tubulin-Different-Phenotype (%) [2]: 52%
Total Cell Count [2]: 115
Population Apoptotic (%) [3]: 69%
Population Fragmented Nuclei (%) [3]: 19%
Population Healthy Nuclei (%) [3]: 63%
Population Hoechst High Intensity Objects (%) [3]: 6%
Population Membrane Permeable-Phenotype (%) [3]: 0%
Population Mitochondria Different-Phenotype (%) [3]: 40%
Population Mitotic Cells (%) [3]: 30%
Population Normal (%) [3]: 93%
Population Pyknosed Nuclei (%) [3]: 16%
Population Tubulin-Different-Phenotype (%) [3]: 90%
Total Cell Count [3]: 146
Population Apoptotic (%) [4]: 70%
Population Fragmented Nuclei (%) [4]: 28%
Population Healthy Nuclei (%) [4]: 55%
Population Hoechst High Intensity Objects (%) [4]: 5%
Population Membrane Permeable-Phenotype (%) [4]: 2%
Population Mitochondria Different-Phenotype (%) [4]: 19%
Population Normal (%) [4]: 94%
Population Pyknosed Nuclei (%) [4]: 15%
Population Tubulin-Different-Phenotype (%) [4]: 80%
Total Cell Count [4]: 137
Population Apoptotic (%) [5]: 45%
Population Fragmented Nuclei (%) [5]: 11%
Population Healthy Nuclei (%) [5]: 66%
Population Hoechst High Intensity Objects (%) [5]: 7%
Population Membrane Permeable-Phenotype (%) [5]: 0%
Population Mitochondria Different-Phenotype (%) [5]: 27%
Population Mitotic Cells (%) [5]: 54%
Population Normal (%) [5]: 92%
Population Pyknosed Nuclei (%) [5]: 21%
Population Tubulin-Different-Phenotype (%) [5]: 73%
Total Cell Count [5]: 119
Population Apoptotic (%) [6]: 52%
Population Fragmented Nuclei (%) [6]: 28%
Population Healthy Nuclei (%) [6]: 54%
Population Hoechst High Intensity Objects (%) [6]: 9%
Population Membrane Permeable-Phenotype (%) [6]: 1%
Population Mitochondria Different-Phenotype (%) [6]: 10%
Population Mitotic Cells (%) [6]: 47%
Population Normal (%) [6]: 90%
Population Pyknosed Nuclei (%) [6]: 16%
Population Tubulin-Different-Phenotype (%) [6]: 56%
Total Cell Count [6]: 111
Population Apoptotic (%) [7]: 66%
Population Fragmented Nuclei (%) [7]: 11%
Population Healthy Nuclei (%) [7]: 65%
Population Hoechst High Intensity Objects (%) [7]: 3%
Population Membrane Permeable-Phenotype (%) [7]: 0%
Population Mitochondria Different-Phenotype (%) [7]: 42%
Population Mitotic Cells (%) [7]: 33%
Population Normal (%) [7]: 96%
Population Pyknosed Nuclei (%) [7]: 22%
Population Tubulin-Different-Phenotype (%) [7]: 87%
Total Cell Count [7]: 122
Population Apoptotic (%) [8]: 57%
Population Fragmented Nuclei (%) [8]: 30%
Population Healthy Nuclei (%) [8]: 51%
Population Hoechst High Intensity Objects (%) [8]: 8%
Population Membrane Permeable-Phenotype (%) [8]: 3%
Population Mitochondria Different-Phenotype (%) [8]: 34%
Population Mitotic Cells (%) [8]: 42%
Population Normal (%) [8]: 91%
Population Pyknosed Nuclei (%) [8]: 18%
Population Tubulin-Different-Phenotype (%) [8]: 81%
Total Cell Count [8]: 124
Population Apoptotic (%) [9]: 70%
Population Fragmented Nuclei (%) [9]: 19%
Population Healthy Nuclei (%) [9]: 55%
Population Hoechst High Intensity Objects (%) [9]: 7%
Population Membrane Permeable-Phenotype (%) [9]: 1%
Population Mitochondria Different-Phenotype (%) [9]: 26%
Population Mitotic Cells (%) [9]: 29%
Population Normal (%) [9]: 92%
Population Pyknosed Nuclei (%) [9]: 24%
Population Tubulin-Different-Phenotype (%) [9]: 70%
Total Cell Count [9]: 118
Population Apoptotic (%) [10]: 57%
Population Fragmented Nuclei (%) [10]: 31%
Population Healthy Nuclei (%) [10]: 48%
Population Hoechst High Intensity Objects (%) [10]: 9%
Population Membrane Permeable-Phenotype (%) [10]: 2%
Population Mitochondria Different-Phenotype (%) [10]: 20%
Population Mitotic Cells (%) [10]: 42%
Population Normal (%) [10]: 90%
Population Pyknosed Nuclei (%) [10]: 20%
Population Tubulin-Different-Phenotype (%) [10]: 62%
Total Cell Count [10]: 103
Population Apoptotic (%) [11]: 70%
Population Fragmented Nuclei (%) [11]: 17%
Population Healthy Nuclei (%) [11]: 53%
Population Hoechst High Intensity Objects (%) [11]: 10%
Population Membrane Permeable-Phenotype (%) [11]: 0%
Population Mitochondria Different-Phenotype (%) [11]: 53%
Population Mitotic Cells (%) [11]: 29%
Population Normal (%) [11]: 89%
Population Pyknosed Nuclei (%) [11]: 29%
Population Tubulin-Different-Phenotype (%) [11]: 89%
Total Cell Count [11]: 117
Population Apoptotic (%) [12]: 71%
Population Fragmented Nuclei (%) [12]: 39%
Population Healthy Nuclei (%) [12]: 43%
Population Hoechst High Intensity Objects (%) [12]: 7%
Population Mitochondria Different-Phenotype (%) [12]: 30%
Population Mitotic Cells (%) [12]: 28%
Population Normal (%) [12]: 92%
Population Pyknosed Nuclei (%) [12]: 16%
Population Tubulin-Different-Phenotype (%) [12]: 85%
Total Cell Count [12]: 136
